# In ChEMBL document CHEMBL1133159, “Conformationally constrained analogues of diacylglycerol (DAG). 17. Contrast between sn-1 and sn-2 DAG lactones in binding to protein kinase C” (J Med Chem, 2000):
# Assays:
# [1] = molecular target: T1, Protein kinase C alpha type (Homo sapiens, UniProt P17252); experiment: Affinity for protein kinase-C alpha (PK-C alpha)
# In short: (§1)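 Competitive displacement of bound [20-3H]phorbol 12,13-dibutyrate (PDBU) from recombinant single-isozyme PK-Cα in the presence of phosphatidylserine. ID50 was obtained by fitting the inhibition data points to a theoretical noncooperative competition curve.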
# [2] = Partition coefficient (logP); assay type: physicochemical; details: octanol/water
# [3] = molecular target: T1, Protein kinase C alpha type; experiment: Affinity for protein kinase C alpha; in short: as §1
SMILES,Ki [1] [nM],logP [2],Ki [3] [nM]
CC(C)C(C/C=C1/CC([C@H](CO)OC(=O)CC(C(C)C)C(C)C)OC1=O)C(C)C (stereo not given in full),327,,
CCCCCCCC/C=C1\CC([C@H](CO)OC(=O)CCCCCCCC)OC1=O (stereo not given in full),1200,6.3,1200
CCCCCCCCC(=O)O[C@@H](CO)C1C/C(=C\CC(C(C)C)C(C)C)C(=O)O1 (stereo not given in full),1090,6.08,
CCCCCCCCCCCCCC(=O)O[C@@H](CO)C1CCC(=O)O1 (stereo not given in full),1000,,1000
CCCCCCCCC/C=C1/CC(CO)(COC(=O)CC(C)C)OC1=O (stereo not given),,,13
CCCCCCCCC(=O)O[C@@H](CO)C1C/C(=C/CC(C(C)C)C(C)C)C(=O)O1 (stereo not given in full),499,,
CCCCCCCC/C=C1/CC([C@H](CO)OC(=O)CCCCCCCC)OC1=O (stereo not given in full),1760,,1760
CCCCCCCC/C=C1/CC([C@H](CO)OC(=O)CC(C)C)OC1=O (stereo not given in full),,,565
CCCCCCCCCC(=O)OCC1(CO)C/C(=C/CC(C)C)C(=O)O1 (stereo not given),,,2.3
CCCCCCCC/C=C1\CC([C@H](CO)OC(=O)CC(C)C)OC1=O (stereo not given in full),,,579
CCCCCCC/C=C/CCCCCCC/C=C1/CC(CO)(COC(C)=O)OC1=O (stereo not given),,,24
CC(C)C(C/C=C1\CC([C@H](CO)OC(=O)CC(C(C)C)C(C)C)OC1=O)C(C)C (stereo not given in full),679,5.86,
CCCCCCCC/C=C/CCCCCCCC(=O)OCC1(CO)CCC(=O)O1 (stereo not given),,,96
CCCCCCCC/C=C1/CC([C@H](CO)OC(=O)CC(C(C)C)C(C)C)OC1=O (stereo not given in full),565,,
